Screening data: PubChem BioAssay, Johns Hopkins Ion Channel Center
MrgX1 agonist: human MrgX1 receptor agonism, primary screen; Q96LB2; MrgX1-HEK293 cells, Fluo-4 calcium fluorescence, agonist mode; stronger effect = higher value; B-score at 10 µM; 310,000 tested, 0.44% active;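 active = calcium response B-score plate-corrected fluorescence ratio at least 3 library SD, with starting fluorescence B-score inside 5 SD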
Target sequence (Q96LB2 whole entry, looked up): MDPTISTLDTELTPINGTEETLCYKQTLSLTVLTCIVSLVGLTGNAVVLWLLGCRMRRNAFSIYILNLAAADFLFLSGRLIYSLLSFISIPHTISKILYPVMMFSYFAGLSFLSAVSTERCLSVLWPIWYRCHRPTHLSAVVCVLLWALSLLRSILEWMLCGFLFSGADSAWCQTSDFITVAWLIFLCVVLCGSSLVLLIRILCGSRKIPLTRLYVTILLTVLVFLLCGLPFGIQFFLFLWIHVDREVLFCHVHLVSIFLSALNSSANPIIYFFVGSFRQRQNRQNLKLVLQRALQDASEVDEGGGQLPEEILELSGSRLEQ
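Material – MrgX1-expressing HEK293 cells · Input – 15,000 cells seeded per well · Dosing – compound as first of three additions · Times – overnight seeding, then 1 h dark dye loading · Measured by – kinetic Fluo-4 NW fluorescence of intracellular calcium · Read-out – B-scored fluorescence response ratio · Benchmarks – positive and negative control wells on each plate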
MrgX1 PAM: human MrgX1 positive allosteric modulation, primary screen; Q96LB2; MrgX1-HEK293, Fluo-4 calcium flux, FDSS; stronger effect = higher value; B-score at 10 µM; 310,000 tested, 0.63% active; AID 588675;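 active = plate-corrected calcium response at least 3 library SD above typical, normal starting fluorescence, not activating the receptor alone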;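 also: compound read alongside a low EC10 to EC30 dose of BAM8-22 agonist; peak minus trough fluorescence over baseline measured at the second addition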
RGS4 inh: human RGS4 inhibition; P49798; HEK293 M3R/RGS4 inducible, Fluo-4 calcium flux; stronger effect = higher value; triggered by carbachol at its EC20; B-score at 10 µM; 310,000 tested, 0.45% active; AID 463165;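 active = B-score, a plate-corrected calcium signal, over three deviations above library mean, with baseline fluorescence within five deviations of library mean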;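 also: RGS4 expression induced by doxycycline in cells with stable M3 receptor; B-score is computed from the integrated fluorescence ratio over baseline after carbachol; higher B-score means a larger calcium signal and so more RGS4 inhibition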
Target sequence (P49798 whole entry, looked up): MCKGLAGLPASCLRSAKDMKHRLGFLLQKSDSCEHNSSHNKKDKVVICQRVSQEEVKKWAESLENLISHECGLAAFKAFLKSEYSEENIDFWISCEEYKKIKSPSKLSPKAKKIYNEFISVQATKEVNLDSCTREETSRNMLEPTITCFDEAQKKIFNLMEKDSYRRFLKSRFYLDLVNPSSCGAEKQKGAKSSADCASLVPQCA
MrgX1 antagonist: antagonists of human MrgX1 receptor. B-score at 10 µM. Q96LB2. MRGX1-HEK293 calcium flux, Fluo-4, BAM8-22 antagonism; stronger effect = lower value. 310,000 tested, 1.3% active. AID 588676;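 active = calcium-response B-score plate-corrected more than 3 library SD below zero, starting fluorescence within 5 deviations, no agonist response on first addition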;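 also: peak minus trough fluorescence over baseline after final BAM8-22 challenge near maximal dose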
RGS4 act: potentiators or activators of RGS4 | 310,000 tested, 0.92% active | B-score at 10 µM | HEK293 M3R/inducible RGS4, carbachol calcium flux Fluo4; stronger effect = lower value | AID 463111;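 active = B-score of the integrated calcium signal more than 4 SD below the library mean, with starting fluorescence not abnormally high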;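 also: negative B-score means reduced calcium response which marks RGS4 activation or potentiation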
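Test system: HEK293 cells with stable M3R and inducible RGS4; also added: carbachol at ECmax as muscarinic agonist stimulus; schedule: dye loading 30 min 37 °C, buffer rest 30 min RT; technique: kinetic calcium fluorescence imaging with Fluo4-AM dye, 2 µM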
An asterisk follows results filed as active; i = inactive; x = no result shown. The list is not random: actives were taken first. Their share in the collection is about 3.5%.

SMILES | MrgX1 agonist | MrgX1 PAM | RGS4 inh | MrgX1 antagonist | RGS4 act
Cn1c(-c2c(N)n(CCc3ccccc3)c3nc4ccccc4nc23)nc2ccccc21 | 29* | i | i | i | i
CCCCn1nc(C(=O)Oc2ccc3c(C)cc(=O)oc3c2)c2ccccc2c1=O | i | i | i | -6.6* | i
COc1cc(/C=C2\SC(=S)N(N(C)c3ccccc3)C2=O)ccc1O | 34* | i | i | i | i
CC1=NNC(=O)/C1=C\c1cn(-c2ccccc2)nc1-c1ccc(F)cc1 | x | x | i | x | i
CC(C)(C)CC(=O)Nc1nnc(SCC(=O)N2CCCCC2)s1 | i | i | i | i | i
N#C/C(=C\c1ccccc1[N+](=O)[O-])C(=O)NC1CCCCC1 | 35* | i | i | i | i
COc1ccc(NC(=O)COc2coc(CN3CCN(c4ccccc4)CC3)cc2=O)cc1 | i | i | i | -5.7* | i
O=C(c1ccccc1)C(Nc1ccccn1)c1ccccc1 (centres undefined) | i | i | i | i | -7.5*
CCN(/N=C/C=C/c1ccccc1)c1cc(=O)n(C)c(=O)[nH]1 | i | i | i | -5.6* | i
Cc1ccc(-n2c(C)cc(C(=O)CSc3nnnn3C)c2C)cc1 | i | i | i | i | i
Cc1ccccc1C(OCCN(C(C)C)C(C)C)c1ccccc1 (centres undefined) | i | i | i | i | -8.6*
COc1cccc(CNC(=O)C2CCC(CNc3c(N4CCC(C)CC4)c(=O)c3=O)CC2)c1 (centres undefined) | i | i | i | i | i
Cc1ccc(C(=O)C(C)OC(=O)c2nc(Cl)ccc2Cl)cc1 (centres undefined) | i | i | i | i | i
COc1ccccc1C(=O)NNC(=O)c1ccc(F)cc1 | i | i | i | i | i
c1coc(-c2nnc3sc(Cc4cccs4)nn23)c1 | i | i | i | -7.2* | i
CCC1=NN(C(=O)c2ccc(Cl)cc2)C(O)(c2ccccc2)C1 (centres undefined) | 40* | i | i | i | i
CCN(CC)CCNC(=O)c1c(C)oc2cc(Br)c(OC)cc12 | i | i | x | i | x
CCCN1CCN(C(=O)C(C)n2nc(C)c3sc4ccccc4c3c2=O)CC1 (centres undefined) | i | i | i | i | i
Cc1ccc(S(=O)(=O)Oc2ccc(/C=C3/C(=N)N4C(=NC3=O)SN=C4S(C)(=O)=O)cc2)cc1 | i | 17* | i | i | i
CC(=O)OCCn1c2nc(=O)[nH]c(=O)c-2nc2cc(C)c(C)cc21 | i | i | i | i | -7.7*
CC(=O)Nc1ccc(OCCOc2ccc(/C=C3/C(=N)N4C=CSC4=NC3=O)cc2)cc1 | 30* | i | i | i | i
CN1CCN(CC#CC(C)(O)C2CC3C=CC2C3)CC1 (centres undefined) | i | i | i | i | i
CCSc1nc2c(c(-c3ccc(C)o3)c1C#N)CCCC2 | i | i | i | i | i
Cc1ccc(OCc2cc(C(=O)NC3CCc4ccccc43)no2)cn1 (centres undefined) | i | i | i | -4.7* | i
CN1CCc2c(sc3c2C(=O)NC(c2ccco2)N3)C1 (centres undefined) | 27* | i | i | i | i
SMILES | MrgX1 agonist | MrgX1 PAM | RGS4 inh | MrgX1 antagonist | RGS4 act
O=C(NCc1n[nH]c(=S)n1-c1ccc(Br)cc1)c1cccs1 | i | i | i | i | i
COc1ccc(C2(C)NC(=O)N(CC(=O)Nc3ccc(C)cc3Br)C2=O)cc1OC (centres undefined) | i | i | i | i | i
COc1ccc(N(C(=O)c2cccnc2)S(=O)(=O)c2cccc([N+](=O)[O-])c2)cc1 | i | 6.7* | i | i | i
CCc1c(C)nc(N2CCN(c3ccc(OC)cc3)CC2)[nH]c1=O | i | i | i | i | i
CCCN(CCC)C1=N/C(=C\c2ccco2)C(=O)N1c1ccccc1 | i | 6.9* | i | i | i
COc1ccc(OC)c(-c2csc(NC(=O)CN3C(=O)C4CCCCC4C3=O)n2)c1 (centres undefined) | i | i | i | i | i
CCc1sc(N2C(=O)C3C4CCC(C4=C(C)C)C3C2=O)nc1-c1ccccc1 (centres undefined) | i | i | i | i | -7.5*
COc1ccc2nc(NC(=O)C3COc4ccccc4O3)sc2c1 (centres undefined) | i | i | i | i | i
CCn1nnc2cc(C(=O)Nc3cc(S(C)(=O)=O)ccc3Cl)ccc21 | i | i | i | i | i
Cc1ccc(C)c(N2CCN(C(=O)c3ccc(N4CCCC4=O)cc3)CC2)c1 | i | i | i | i | i
CCS(=O)(=O)C1=NSC2=NC(=O)/C(=C\c3ccc(OS(=O)(=O)c4ccccc4)c(OC)c3)C(=N)N21 | i | 33* | i | i | i
COc1ccc2nc(Nc3ccc4c(c3)OCO4)sc2c1 | i | i | i | i | i
CN(C)CCCN1c2ccccc2CCc2ccccc21 | i | i | x | i | x
CCOc1ccccc1NC(=O)c1cnc(NS(=O)(=O)c2ccccc2)nc1 | i | i | i | i | i
CCNc1nc(NCC)nc(SCCOC(=O)Nc2ccccc2)n1 | i | 7.7* | i | i | i
Cc1ccc(C)c(OCC(=O)Nc2nc3ccc([N+](=O)[O-])cc3s2)c1 | i | i | i | -7.2* | i
COC(=O)C1=C(C)OC(N)=C(C#N)C1c1ccco1 (centres undefined) | i | i | i | i | i
COC(=O)C(CC(C)C)N1CCC(=O)c2ccccc2S1(=O)=O (centres undefined) | i | i | i | i | i
CCN(CC)c1ccc(-c2nn3c(-c4n[nH]c5c4CCC5)nnc3s2)cc1 | i | i | i | -12* | -7.2*
COc1ccc2oc(=O)c(C(=O)C[n+]3cccc(C)c3)cc2c1 | i | i | i | i | -10*
CN1CCN(/N=C/c2ccc(-c3ccccc3)cc2)CC1 | i | i | i | i | i
O=C1OC(c2cccs2)=N/C1=C\c1ccc(-c2cccc(Cl)c2)o1 | i | i | i | -5.1* | i
O=c1/c(=C\c2ccc(O)cc2)sc2n1C(c1ccccc1)C(c1ccccc1)=NN=2 (centres undefined) | i | 13* | i | i | i
